In ChEMBL document CHEMBL1681731, “Synthesis, in vitro anti-inflammatory and cytotoxic evaluation, and mechanism of action studies of 1-benzoyl-β-carboline and 1-benzoyl-3-carboxy-β-carboline derivatives” (Bioorg Med Chem, 2011):

Assays:
[1] = system: KB; test: Cytotoxicity activity against human KB cells assessed as growth inhibition at 10 ug/ml after 72 hrs sulforhodamine B assay; assay type: functional
Summary of the method: (§1)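 Cells kept in RPMI-1640/10% FBS with antibiotics at 37 °C, 5% CO2. Trypsinized cells seeded and given compound from DMSO-diluted stock. Incubated 72 h, then fixed with 10% TCA. Stained 10 min with 0.4% sulforhodamine B in 1% HOAc, washed, dye dissolved in 10 mM Trizma. A515 read; growth relative to net protein increase of controls.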

[2] = system: A549; test: Cytotoxicity activity against human A549 cells assessed as growth inhibition at 10 ug/ml after 72 hrs sulforhodamine B assay; assay type: functional; details: A549, 72 h; summary of the method: as §1
[3] = system: DU-145; test: Cytotoxicity activity against human DU145 cells assessed as growth inhibition at 10 ug/ml after 72 hrs sulforhodamine B assay; assay type: functional; details: DU-145, 72 h; summary of the method: as §1
[4] = Cytotoxicity activity against human KBVIN cells assessed as growth inhibition at 10 ug/ml after 72 hrs sulforhodamine B assay; assay type: functional; summary of the method: as §1
[5] = Antiinflammatory activity against human neutrophil assessed as inhibition of N-formyl-l-methionyl phenylalanine/cytochalasin B-induced superoxide anion generation by spectrophotometry; assay type: functional, cell-based
Summary of the method: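 Ferricytochrome c (0.5 mg/mL) reduction, SOD-inhibitable, with 1 mM Ca2+. Neutrophils (6 × 10^5 cells/mL) equilibrated 2 min at 37 °C, then drug or 0.1% DMSO for 5 min. Cytochalasin B 1 µg/mL preincubation, then 100 nM FMLP for 3 min. A550 monitored continuously with stirring. IC50 computed; mean ± SEM, n = 3.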

[6] = Antiinflammatory activity against human neutrophil assessed as inhibition of N-formyl-l-methionyl phenylalanine/cytochalasin B-induced elastase release; assay type: functional, cell-based
Summary of the method: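 Neutrophils (6 × 10^5/mL) supplemented with 100 µM MeO-Suc-Ala-Ala-Pro-Val-p-nitroanilide, equilibrated 2 min at 37 °C, then given drug or 0.1% DMSO vehicle for 5 min. Activated with 100 nM FMLP plus 0.5 µg/mL cytochalasin B. Absorbance at 405 nm followed continuously. Release expressed as percent of drug-free activated control. IC50 computed; mean ± SEM, n = 3.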

[7] = Antiinflammatory activity against mouse […] cells assessed as inhibition of lipopolysaccharide/interferon-gamma induced nitric oxide production; assay type: functional, cell-based
Summary of the method: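 RAW 264.7 cells in DMEM/10% FCS, passages 9–20. Nitrite induced by LPS (1 µg/mL) plus IFN-γ (50 U/mL) for 18 h with or without compound. Griess reagent (1% sulfanilamide, 0.1% naphthylenediamine in 5% H3PO4) read at OD550. EC50 calculated.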

[8] = Therapeutic index, ratio of CC50 for mouse […] cells to EC50 for inhibition of lipopolysaccharide/interferon-gamma induced nitric oxide production in mouse […] cells; assay type: cell-based; details: read-out: TI
[9] = Cytotoxicity against mouse […] cells by MTT assay; assay type: functional
Summary of the method: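 Viability of RAW 264.7 cells taken as mitochondrial reduction of MTT to formazan. Formazan read at OD550.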

[10] = system: RAW264.7; test: Antiinflammatory activity against mouse RAW264.7 cells assessed as reduction of lipopolysaccharide/interferon-gamma induced PGE2 production at 1 uM by EIA; assay type: functional
Summary of the method: (§2)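 RAW 264.7 macrophages (passages 9–20) stimulated with LPS/IFN-γ; compound tested at 1, 3 and 10 µM. Supernatant PGE2 measured by competitive EIA: anti-PGE2 antibody plus peroxidase-PGE2 tracer, 1 h RT; TMB/H2O2 30 min; H2SO4 stop; A450. Results given as % inhibition.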

[11] = system: RAW264.7; test: Antiinflammatory activity against mouse RAW264.7 cells assessed as reduction of lipopolysaccharide/interferon-gamma induced PGE2 production at 3 uM after 18 hrs; assay type: functional; details: RAW264.7, 18 h; summary of the method: as §2
[12] = system: RAW264.7; test: Antiinflammatory activity against mouse RAW264.7 cells assessed as reduction of lipopolysaccharide/interferon-gamma induced PGE2 production at 10 uM after 18 hrs; assay type: functional; details: RAW264.7, 18 h; summary of the method: as §2

CC(=O)O[C@H]1C(=O)[C@@]2(C)[C@H]([C@H](OC(=O)c3ccccc3)[C@]3(O)C[C@H](OC(=O)[C@H](O)[C@@H](NC(=O)c4ccccc4)c4ccccc4)C(C)=C1C3(C)C)[C@]1(OC(C)=O)CO[C@@H]1C[C@@H]2O [PACLITAXEL]
GI50 [1]: 0.00487 µM | GI50 [2]: 0.00558 µM | GI50 [3]: 0.00555 µM | GI50 [4]: > 1 µM

O=C(c1ccccc1)c1nccc2c1[nH]c1ccccc12
GI50 [1]: > 40 µM | GI50 [2]: > 40 µM | GI50 [3]: > 40 µM | GI50 [4]: > 40 µM | IC50 [5]: > 30 µM | IC50 [6]: > 30 µM | EC50 ([7]; Mus musculus, read-out: EC50): 2.67 µM | selectivity ratio [8]: 49 | CC50 [9]: 131 µM | inhibition at 1 µM [10]: 0% | inhibition at 3 µM [11]: 39% | inhibition at 10 µM [12]: 82%

O=C(c1cccc(Br)c1)c1nccc2c1[nH]c1ccccc12
GI50 [1]: > 40 µM | GI50 [2]: > 40 µM | GI50 [3]: > 40 µM | GI50 [4]: > 40 µM | IC50 [5]: > 30 µM | IC50 [6]: > 30 µM | EC50 ([7]; Mus musculus, read-out: EC50): 1.16 µM | selectivity ratio [8]: 44 | CC50 [9]: 51.4 µM | inhibition at 1 µM [10]: 97% | inhibition at 3 µM [11]: 98%

O=c1cc(N2CCOCC2)oc2c(-c3ccccc3)cccc12 [LY-294002]
IC50 [5]: 1.12 µM | IC50 [6]: 1.92 µM

O=C(c1cccc([N+](=O)[O-])c1)c1nccc2c1[nH]c1ccccc12
GI50 [1]: > 40 µM | GI50 [2]: > 40 µM | GI50 [3]: > 40 µM | GI50 [4]: > 40 µM | IC50 [5]: 16.6 µM | EC50 ([7]; Mus musculus, read-out: EC50): 1.06 µM | selectivity ratio [8]: 20 | CC50 [9]: 21.6 µM | inhibition at 1 µM [10]: 0% | inhibition at 3 µM [11]: 95% | inhibition at 10 µM [12]: 96%

COC(=O)c1cc2c([nH]c3ccccc32)c(C(=O)c2ccc(OC)cc2)n1
GI50 [1]: > 40 µM | GI50 [2]: > 40 µM | GI50 [3]: > 40 µM | GI50 [4]: > 40 µM | IC50 [5]: > 30 µM | IC50 [6]: > 30 µM | EC50 ([7]; Mus musculus, read-out: EC50): 0.51 µM | selectivity ratio [8]: 4 | CC50 [9]: 1.95 µM | inhibition at 1 µM [10]: 98% | inhibition at 3 µM [11]: 100%

COc1ccc2c(c1)c(CC(=O)O)c(C)n2C(=O)c1ccc(Cl)cc1 [INDOMETHACIN]
IC50 [5]: 38.3 µM | IC50 [6]: 32 µM

COc1ccc(C(O)c2nccc3c2[nH]c2ccccc23)cc1 (stereo not drawn)
EC50 ([7]; Mus musculus, read-out: EC50): 2.08 µM | selectivity ratio [8]: 764 | CC50 [9]: 1590 µM | inhibition at 1 µM [10]: 0% | inhibition at 3 µM [11]: 0% | inhibition at 10 µM [12]: 19%

O=C(c1ccc([N+](=O)[O-])cc1)c1nccc2c1[nH]c1ccccc12
GI50 [1]: > 40 µM | GI50 [2]: > 40 µM | GI50 [3]: > 40 µM | GI50 [4]: > 40 µM | IC50 [5]: > 30 µM | IC50 [6]: > 30 µM | EC50 ([7]; Mus musculus, read-out: EC50): 0.66 µM | selectivity ratio [8]: 6 | CC50 [9]: 3.86 µM | inhibition at 1 µM [10]: 0% | inhibition at 3 µM [11]: 100% | inhibition at 10 µM [12]: 100%

OC(c1ccc(Br)cc1)c1nccc2c1[nH]c1ccccc12 (stereo not drawn)
GI50 [1]: 15.9 µM | GI50 [2]: 19 µM | GI50 [3]: 13.3 µM | GI50 [4]: 14.5 µM | IC50 [5]: 8.84 µM | IC50 [6]: 14.2 µM | EC50 ([7]; Mus musculus, read-out: EC50): 0.74 µM | selectivity ratio [8]: 95 | CC50 [9]: 70.1 µM | inhibition at 1 µM [10]: 0% | inhibition at 3 µM [11]: 21% | inhibition at 10 µM [12]: 34%

O=C(c1ccccc1Br)c1nccc2c1[nH]c1ccccc12
GI50 [1]: > 40 µM | GI50 [2]: > 40 µM | GI50 [3]: > 40 µM | GI50 [4]: > 40 µM | IC50 [5]: > 30 µM | IC50 [6]: > 30 µM | EC50 ([7]; Mus musculus, read-out: EC50): 6.97 µM | selectivity ratio [8]: 8 | CC50 [9]: 53.8 µM | inhibition at 1 µM [10]: 0% | inhibition at 3 µM [11]: 37% | inhibition at 10 µM [12]: 89%

O=C(c1ccc(Br)cc1)c1nccc2c1[nH]c1ccccc12
GI50 [1]: > 40 µM | GI50 [2]: > 40 µM | GI50 [3]: > 40 µM | GI50 [4]: > 40 µM | IC50 [5]: > 30 µM | IC50 [6]: > 30 µM | EC50 ([7]; Mus musculus, read-out: EC50): 0.3 µM | selectivity ratio [8]: 492 | CC50 [9]: 149 µM | inhibition at 1 µM [10]: 98% | inhibition at 3 µM [11]: 100%

OC(c1ccccc1)c1nccc2c1[nH]c1ccccc12 (stereo not drawn)
GI50 [1]: > 40 µM | GI50 [2]: > 40 µM | GI50 [3]: > 40 µM | GI50 [4]: 22.6 µM | IC50 [5]: 7.88 µM | IC50 [6]: > 30 µM | EC50 ([7]; Mus musculus, read-out: EC50): 0.31 µM | selectivity ratio [8]: 186 | CC50 [9]: 57.4 µM | inhibition at 1 µM [10]: 0% | inhibition at 3 µM [11]: 0% | inhibition at 10 µM [12]: 0%

COc1ccc(C(=O)c2nccc3c2[nH]c2ccccc23)cc1
GI50 [1]: > 40 µM | GI50 [2]: > 40 µM | GI50 [3]: > 40 µM | GI50 [4]: > 40 µM | IC50 [5]: > 30 µM | IC50 [6]: > 30 µM | EC50 ([7]; Mus musculus, read-out: EC50): 4.59 µM | selectivity ratio [8]: 18 | CC50 [9]: 83.4 µM | inhibition at 1 µM [10]: 0% | inhibition at 3 µM [11]: 95% | inhibition at 10 µM [12]: 95%

N=C(N)NN [PIMAGEDINE]
EC50 ([7]; Mus musculus, read-out: EC50): 22.6 µM | selectivity ratio [8]: 16 | CC50 [9]: 358 µM | inhibition at 1 µM [10]: 8% | inhibition at 3 µM [11]: 21% | inhibition at 10 µM [12]: 42%

CC(O)c1nccc2c1[nH]c1ccccc12 (stereo not drawn)
GI50 [1]: > 40 µM | GI50 [2]: > 40 µM | GI50 [3]: > 40 µM | GI50 [4]: > 40 µM | IC50 [5]: 9.4 µM | IC50 [6]: > 30 µM | EC50 [7]: Not Active | CC50 [9]: 0.28 µM | inhibition at 1 µM [10]: 0% | inhibition at 3 µM [11]: 0% | inhibition at 10 µM [12]: 0%

Cc1ccccc1C(=O)c1nccc2c1[nH]c1ccccc12
GI50 [1]: > 40 µM | GI50 [2]: > 40 µM | GI50 [3]: > 40 µM | GI50 [4]: > 40 µM | IC50 [5]: > 30 µM | IC50 [6]: > 30 µM | EC50 ([7]; Mus musculus, read-out: EC50): 2.12 µM | selectivity ratio [8]: > 2000 | inhibition at 1 µM [10]: 0% | inhibition at 3 µM [11]: 44% | inhibition at 10 µM [12]: 82%
